Data reported in article PMC6745485 (Heliyon, 2019).
Where “and” joins values, the source holds several entries; their conditions need not be identical. Equal values may be shown once. Entries after “also recorded” stand apart in the source; their conditions may differ. Read-outs that look alike come from different tables or passages of the source.

Assays:
rat CAR [1] = molecular target: T1, rat CAR (Rattus norvegicus, UniProt Q9QUS1); details: ref Omiecinski et al., 2011a; cited from earlier work
T1 sequence (Q9QUS1 1-358): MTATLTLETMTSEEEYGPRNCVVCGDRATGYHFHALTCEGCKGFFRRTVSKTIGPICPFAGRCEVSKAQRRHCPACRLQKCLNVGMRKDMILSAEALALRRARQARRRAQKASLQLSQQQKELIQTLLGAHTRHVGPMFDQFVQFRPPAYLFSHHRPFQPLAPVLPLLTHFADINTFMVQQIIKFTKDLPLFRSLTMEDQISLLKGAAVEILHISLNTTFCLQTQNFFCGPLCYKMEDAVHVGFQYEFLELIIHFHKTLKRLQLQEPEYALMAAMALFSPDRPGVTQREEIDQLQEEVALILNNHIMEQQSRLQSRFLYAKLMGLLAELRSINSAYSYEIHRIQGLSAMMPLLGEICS

rat CAR [2] = molecular target: T1, rat CAR; assay: Rat CAR reporter gene assay in COS-1 cells; assay type: cell-based; details: for Agonistic activity REC20 CAR: concentration showing 20% of the agonistic activity of 30 μM artemisinin; for Agonistic activity REC20 CAR / Inverse agonistic activity RIC20 CAR: ±SD; for Inverse agonistic activity RIC20 CAR: concentration showing 80% of the activity of the vehicle control
mouse CAR = details: cited from earlier work
rat PPARα = molecular target: T2, rat PPARα (Rattus norvegicus, UniProt P37230); assay: Rat PPARα reporter gene assay in COS-1 cells; assay type: cell-based; details: concentration showing 20% of the agonistic activity of 30 μM BZF; ±SD
T2 sequence (P37230 1-468): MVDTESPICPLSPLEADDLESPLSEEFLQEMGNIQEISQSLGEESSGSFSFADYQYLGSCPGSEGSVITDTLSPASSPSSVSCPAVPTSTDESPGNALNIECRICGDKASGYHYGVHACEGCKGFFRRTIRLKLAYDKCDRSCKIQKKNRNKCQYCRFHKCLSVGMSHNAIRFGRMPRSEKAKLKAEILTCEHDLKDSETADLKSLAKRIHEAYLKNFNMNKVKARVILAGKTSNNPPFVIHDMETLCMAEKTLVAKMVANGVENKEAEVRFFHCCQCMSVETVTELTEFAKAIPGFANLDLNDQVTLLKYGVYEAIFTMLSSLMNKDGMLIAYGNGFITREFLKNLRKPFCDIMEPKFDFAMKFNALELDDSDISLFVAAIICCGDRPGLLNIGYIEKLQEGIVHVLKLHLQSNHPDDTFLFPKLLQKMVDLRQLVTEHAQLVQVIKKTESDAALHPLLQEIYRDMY

human CAR = details: cited from earlier work
rat PXR [3] = molecular target: T3, rat PXR (Rattus norvegicus, UniProt Q9R1A7); assay: Rat PXR reporter gene assay in COS-1 cells; assay type: cell-based; details: for Agonistic activity REC20 PXR: concentration showing 20% of the agonistic activity of 1 μM PCN, ±SD
T3 sequence (Q9R1A7 1-431): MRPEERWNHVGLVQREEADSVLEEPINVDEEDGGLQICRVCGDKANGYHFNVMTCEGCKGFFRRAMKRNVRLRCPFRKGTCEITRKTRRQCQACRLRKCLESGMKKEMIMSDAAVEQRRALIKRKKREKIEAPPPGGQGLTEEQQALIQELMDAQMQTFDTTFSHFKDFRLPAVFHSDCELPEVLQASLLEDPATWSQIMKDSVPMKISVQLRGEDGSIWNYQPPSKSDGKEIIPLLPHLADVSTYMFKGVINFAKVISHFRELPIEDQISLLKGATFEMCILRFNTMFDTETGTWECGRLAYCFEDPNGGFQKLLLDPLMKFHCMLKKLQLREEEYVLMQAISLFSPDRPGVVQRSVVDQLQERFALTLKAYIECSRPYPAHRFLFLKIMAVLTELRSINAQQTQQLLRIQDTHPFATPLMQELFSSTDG
Method in brief: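 COS-1 cells (1×10^4/well) co-transfected with rat PXR expression, reporter and Renilla control plasmids via jetPEI. After 24 h, test compound or 0.1% DMSO added in serum-free D-MEM for 24 h. Dual-luciferase read-out, firefly normalized to Renilla, fold vs vehicle. REC20: concentration reaching 20% of 1 μM PCN activity. Mean ± SD, ≥3 experiments in duplicate; Dunnett's test.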

rat CAR [4] = molecular target: T1, rat CAR; assay type: cell-based; details: 3–10 μM
Method in brief: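 Microsomal mix: NADPH-generating system plus PB/MC-induced male SD rat liver microsomes (60 mg protein) in pH 7.4 phosphate, 30 min, 37 °C; boiled-microsome control. Extracts dried, redissolved in DMSO, diluted into serum-free medium. CAR-transfected COS-1 cells dosed 12 h after transfection, 24 h exposure. Firefly/Renilla luciferase read as fold vs vehicle; 3 experiments, Student's t-test vs boiled.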

rat PXR [5] = molecular target: T3, rat PXR; assay type: cell-based; details: microsomes of PB- and MC-treated rats, NADPH, vs boiled microsomes
Method in brief: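 Test compound (1 μmol) incubated 30 min at 37 °C in 0.1 M K,Na-phosphate pH 7.4. Mix held an NADPH-generating system and liver microsomes (60 mg protein) from male SD rats given PB 80 mg/kg i.p. plus MC 25 mg/kg p.o. daily for 3 d. Boiled microsomes were the control. Ethyl acetate extract went into DMSO and onto transfected COS-1 cells for 24 h. Normalized firefly/Renilla fold vs vehicle; n=3, t-test.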

mouse PPARα = details: among 12 pyrethroid pesticides; ref Takeuchi et al., 2006; cited from earlier work

Compound	Rat CAR activity (rat CAR [1])	Agonistic activity REC20 CAR (rat CAR [2])	Inverse agonistic activity RIC20 CAR (rat CAR [2])	Mouse CAR agonistic activity (mouse CAR; ref Baldwin and Roling (2009))	Agonistic activity REC20 PPARα (rat PPARα)	Human CAR agonistic activity (human CAR; ref Baldwin and Roling (2009))	Agonistic activity REC20 PXR (rat PXR [3]) [µM]	further results
Clc1ccc(-c2nc3sccn3c2C=NOCc2ccc(Cl)c(Cl)c2)cc1 [CITCO, 6-(4-chlorophenyl)imidazo[2,1-b][1,3]thiazole-5-carbaldehyde O-(3,4-dichlorobenzyl)oxime]	inactive toward rat CAR							
Clc1cnc(Oc2ccc(Oc3ncc(Cl)cc3Cl)cc2)c(Cl)c1 [TCPOBOP, 1,4-bis[2-(3,5-dichloropyridyloxy)]benzene]	inactive toward rat CAR							
CC1(C)C(C=C(Cl)Cl)C1C(=O)OC(C#N)c1cccc(Oc2ccccc2)c1 (centres unmarked) [cypermethrin]		- ^c (No effect (REC20 > 30 μM))	- ^c (No effect (REC20 > 30 μM))	agonists	- ^c (No effect (REC20 > 30 μM))	agonists	0.468 ± 0.0267	PXR activity, fold compared with the control (rat PXR [3]; 1 μM or lower): about 2 fold; PXR activity, fold compared with the control (rat PXR [3]; concentration range 1–30 μM): about 3 fold
CC(C)C(C(=O)OC(C#N)c1cccc(Oc2ccccc2)c1)c1ccc(Cl)cc1 (centres unmarked) [fenvalerate]		- ^c (No effect (REC20 > 30 μM))	0.846 µM and 0.846 ± 0.394 µM	agonists	- ^c (No effect (REC20 > 30 μM))	agonists	0.617 ± 0.138	Change of CAR inverse agonistic activity after incubation with liver microsomes (rat CAR [4]): tended to decrease; Effect on CAR activation induced by artemisinin (rat CAR [2]; artemisinin 10 μM, test compound 0.1–30 μM): significantly inhibited CAR activation by artemisinin; CAR inverse agonistic activity (in words) (rat CAR [2]; up to 30 μM): showed CAR inverse agonistic activity; Change of PXR activity upon incubation with rat liver microsomes (rat PXR [5]): markedly decreased; also recorded: significantly decreased; Mouse CAR agonistic activity (mouse CAR; ref Abass et al. (2012)): not mouse CAR; Human CAR agonistic activity (human CAR; ref Abass et al. (2012)): possessed agonistic activity
pyrethrin								Mouse PPARα activation (mouse PPARα): activated mouse PPARα
